Screening data as filed in PubChem BioAssay.
STAT3 inh-1 = reduces IL-6 driven STAT3 reporter signal; U3A cells, IL-6 STAT3-luciferase reporter, luminescence; host cell line lacks STAT1; inhibition, % at 5.5 µM; 190,000 compounds, 0.89% hits;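 active means inhibition above the mean inhibition across all screened compounds plus 3 SD, cut at about 44% in these data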;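 further: 0% = DMSO only wells and 100% = 100 µM nifuroxazide control wells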
STAT3 activator = activators of IL-6 induced STAT3 signaling; U3A cells, IL-6 STAT3-luciferase reporter, luminescence; 100% = signal with IL-6 EC80 alone; activation (% of control), % at 5.6 µM; 190,000 compounds, 0.91% hits; AID 871;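 active means activation above the screen-wide mean of compound activation plus 3 SD, cut at about 130% in these data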;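 further: 0% = background luminescence of wells with medium and substrate only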
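Material: STAT3-luciferase reporter U3A cells; Probe or stimulus: IL-6 (33 ng/mL); Incubation: compound pre-incubation 1 h before IL-6, then 6 h stimulation at 37 °C; Technique: luminescence from STAT3-driven luciferase reporter; Evaluation: % activation versus median of IL-6-stimulated wells; Controls: IL-6-only high control.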
TRAIL sens C8 = sensitizes caspase-8 expressing cells to TRAIL; NB7+C8 cells + TRAIL, ATPlite viability luminescence; inhibition (viability loss, TRAIL sensitization), % at 10 µM; 360,000 compounds, 1% hits;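 active means compounds causing at least 50% loss of cell viability in the single-dose screen, relative to plate controls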
PPC-1+TRAIL kill = PPC-1 cancer cell killing with TRAIL present; PPC-1 cells + TRAIL, ATPLite viability luminescence; cell killing (% activity), % at 4 µM or 5 µM; 220,000 compounds, 0.41% hits; AID 1443;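 active means cell killing above 50% in the first pass at 4 µM, then a duplicate retest at 5 µM averaging 50% or more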;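 further: plate controls were cells with TRAIL plus DMSO for no effect and medium-only wells lacking cells for full effect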
STAT1 inh = inhibitors of IFN-gamma induced STAT1 signaling; NIH 3T3 STAT1-luciferase reporter, luminescence; inhibition, % at 5.5 µM; 200,000 compounds, 0.35% hits;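 active means inhibition above a set limit, the mean inhibition across all tested compounds plus 3 SD, cut at about 34% in these data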;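 further: 0% = IFN-gamma with DMSO and 100% = IFN-gamma with 300 µM nifuroxazide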
STAT3 inh-2 = confirmation of STAT3 signaling inhibitors. 1,200 compounds, 45% hits. U3A cells, IL-6 STAT3 luciferase reporter, luminescence; cell line lacks STAT1. shares compounds with STAT3 inh-1. inhibition, % at 5.7 µM;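 active means inhibition above the hit cutoff computed for the primary STAT3 screen, cut at about 44% in these data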;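 further: 0% = IL-6 plus DMSO and 100% = IL-6 plus nifuroxazide control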
NFkB inh STAT3ct = counter-screen for STAT3 inhibitors: NF-kappaB inhibition; 1,200 compounds, 36% hits; inhibition, % at 5.7 µM; shares compounds with STAT3 inh-1; HEK293T NF-kB luciferase reporter, TNF-alpha induced;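 active means inhibition above the mean of solvent-only control wells plus 3 SD, cutoff set per campaign, cut at about 13% in these data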;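 further: 0% = TNF-alpha with DMSO and 100% = TNF-alpha with MG high control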
STAT1 inh 2 = STAT1 inhibition in STAT3 inhibitor counter-screen; NIH 3T3 STAT1-luciferase reporter, IFN-gamma induced, luminescence; inhibition, % at 5.7 µM; 1,200 compounds, 27% hits; shares compounds with STAT3 inh-1; AID 1317;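 active means inhibition above the mean plus 3 SD of solvent-only control wells, limit set per screening run, cut at about 16% in these data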;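 further: 0% = DMSO with IFN-gamma and 100% = nifuroxazide control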
PPC1 cytotox = kills PPC-1 cells; shares compounds with PPC-1+TRAIL kill; PPC-1 viability, ATPlite luminescence, overnight; cytotoxicity, % at 5 µM; 1,200 compounds, 50% hits; AID 1447;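 active means reconfirmed compounds whose average cytotoxicity reaches 50% or more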;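 further: 0% = DMSO-treated cells and 100% = wells holding medium but no cells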
Starred values were filed as active, the others as inactive; / = no result shown. Hits are enriched below; roughly 1.8% of the tested compounds scored in any of these assays.

SMILES	STAT3 inh-1	STAT3 activator	TRAIL sens C8	PPC-1+TRAIL kill	STAT1 inh	STAT3 inh-2	NFkB inh STAT3ct	STAT1 inh 2	PPC1 cytotox
Cc1ccc(-c2cnc3cc(C)nn3c2)cc1	69*	44	68*	56*	22	30	0	-57	56*
O=C(CSc1ncn[nH]1)Nc1nc(-c2ccccc2)cs1	10	94	-7	1	2	/	/	/	-4
Cc1ccc(NC(=O)Cc2ccc(Cl)cc2)cc1S(=O)(=O)N1CCCCCC1	/	/	1	/	/	/	/	/	/
CC1CCc2c(sc3ncnc(SC(C)C(=O)NCC4CCCO4)c23)C1 (stereo not given)	/	/	-11	/	/	/	/	/	/
Nc1nc2ccccc2n1C(=O)c1ccc(F)cc1	68*	45	81*	50*	19	39	-3	-66	50
Cc1ccc(CSc2nc3ncccc3[nH]2)cc1	48*	61	67*	49	-8	9	-15	-34	48
Cc1nn(C)c(C)c1/C=C/C(=O)c1cccs1	8	96	22	/	-16	/	/	/	/
CC(Oc1ccccc1F)C(=O)NNC(=O)Cc1ccc(S(=O)(=O)N2CCOCC2)s1 (stereo not given)	/	/	-10	/	/	/	/	/	/
CCOc1ccc(C(=O)Nc2cccc(C)n2)cc1	57*	56	57*	51*	-13	17	-12	-71	52*
CC(C)CC(=O)Nc1ccc(-c2cn3ccsc3n2)cc1	46*	65	83*	71*	-4	20	-20	-45	71*
O=C(CSc1nnc(-c2ccccc2)o1)Nc1ccccc1F	45*	68	59*	45	-20	27	-26	-66	51*
CCN1CCN(C(=O)/C=C/c2ccc(C(C)C)cc2)CC1	/	/	-1	/	/	/	/	/	/
CCN(C(=O)COC(=O)CCc1ccc(OC)cc1)c1c(N)n(Cc2ccccc2)c(=O)[nH]c1=O	/	/	-17	/	/	/	/	/	/
COc1ccccc1Nc1nnc(SCC2CCCCO2)s1 (stereo not given)	64*	49	70*	65*	15	12	-17	-73	65*
Clc1ccc(-c2c[n+](Cc3ccc(Cl)cc3Cl)c3n2CCCCC3)cc1	/	/	43	27	/	/	/	/	/
O=C1C(c2ccnc3ccccc23)=C(O)c2ccccc21	48*	63	89*	84*	7	9	38*	-30	86*
Cc1noc(C)c1S(=O)(=O)NC(=O)C1(C)CCN1C(=O)C1(c2ccc(Cl)cc2)CC1 (stereo not given)	/	/	-9	/	/	/	/	/	/
CCCCCCCCC[n+]1cccc2c3ccccc3ccc21	90*	29	62*	30	31	89*	57*	33*	32
Cc1cccc(-n2ncc3c(N4CCOCC4)ncnc32)c1	78*	33	84*	79*	10	62*	28*	-20	78*
N/C(=N\OC(=O)c1ccc(Cl)cc1)c1ccccn1	87*	31	69*	3	4	12	-30	-96	7
COC(=O)c1ccc(NC(=O)CN(C)S(=O)(=O)c2ccc(OC)c(C)c2)cc1	18	89	-8	-10	9	/	/	/	-2
O=C(NCCc1ccccc1)C1CCC(CNc2c(N3CCCCC3)c(=O)c2=O)CC1 (stereo not given)	0	99	14	12	9	/	/	/	/
COc1cc(SC)ccc1C(=O)Nc1nccs1	58*	52	80*	67*	31	31	-4	-85	69*
Cc1ccc(NC(=O)N2CCc3ccccc32)cc1C	62*	50	66*	55*	7	14	-26	-143	59*
CCCCNC(=O)c1nc(C2CCNCC2)oc1-c1cccc(C(F)(F)F)c1	/	/	14	/	/	/	/	/	/
SMILES	STAT3 inh-1	STAT3 activator	TRAIL sens C8	PPC-1+TRAIL kill	STAT1 inh	STAT3 inh-2	NFkB inh STAT3ct	STAT1 inh 2	PPC1 cytotox
N#CCc1nc(CSc2nc3ccccc3s2)cs1	8	96	29	-15	-20	/	/	/	-32
O[C@H]1C[C@H](c2ccc(Cl)cc2)N(CC2CCCCC2)C[C@@H]1n1cc(C2CC2)nn1	/	/	5	/	/	/	/	/	/
CCCCN(C)C(=O)c1cc2cc3ccc(OC)cc3nc2s1	50*	62	68*	37	-15	17	-18	-106	36
CC(C)(C)C(=O)Nc1ccc(-c2cn3ccsc3n2)cc1	72*	43	90*	91*	31	42	-2	-21	90*
Oc1ccc(-c2nnc(-c3ccc(O)cc3)nn2)cc1	51*	60	64*	53*	5	62*	11	5	54*
COc1ccc(/C=C\c2nc(=O)c3ccccc3o2)cc1	62*	49	61*	60*	-1	-9	-7	-3	57*
O=C(N/N=C/c1cccs1)c1c[nH]c2ccccc12	-3	102	8	27	-31	/	/	/	/
O=C1Nc2cc(C(=O)NCCCN3CCCC3)ccc2S/C1=C\c1ccccc1	/	/	11	/	/	/	/	/	/
Cc1ccc(-c2nnc(SCC(=O)Nc3ccccc3F)o2)cc1	56*	59	72*	76*	-22	34	-32	-81	70*
O=C(CN1C(=O)NC2(CCCCC2)C1=O)Nc1ccc2c(c1)OCCCO2	/	/	6	/	/	/	/	/	/
COc1cc(SC)ccc1C(=O)Nc1ccc2c(c1)OCCO2	54*	59	66*	68*	-34	6	-36	-156	65*
COc1cc(CN(C)c2ncnc3sccc23)ccc1OC(F)F	/	/	19	/	/	/	/	/	/
CC(C)NC(=O)COC(=O)c1cc(F)c(F)cc1Cl	-2	102	0	10	0	/	/	/	15
COc1ccc(NC(=O)CC2CC3CCC2C3)cc1S(=O)(=O)N1CCOCC1 (stereo not given)	/	/	-7	/	/	/	/	/	/
c1ccc(CNc2c3ccccc3nc3ccccc23)cc1	/	/	35	/	/	/	/	/	/
COc1ccc(C(=O)/C=C/Nc2cccc(O)c2)cc1	93*	22	62*	82*	4	80*	16*	14	83*
Nc1nc2ccccc2n1C(=O)c1ccccc1	67*	45	77*	62*	28	31	-4	-71	62*
O=C(NCCc1ccccc1)C1Cc2c(-c3ccccc3)ccnc2O1 (stereo not given)	/	/	-6	/	/	/	/	/	/
CC(=O)c1cccc(NCC(=O)N2CCN(S(=O)(=O)c3ccccc3)CC2)c1	/	/	-9	/	/	/	/	/	/
Cc1csc(NC(=O)c2cc3c(s2)CCC3)n1	70*	46	84*	51*	-19	38	-27	-107	47
O=C(Nc1ccc2c(c1)OCCO2)c1cc2ccccc2o1	66*	47	79*	57*	19	21	-26	-114	56*
CCOC(=O)Cn1c2c(c(=N)c3c1CCC3)CCC2	0	102	2	3	0	/	/	/	/
